Screening data: PubChem, several laboratories
MsrA inhibitor: inhibitors of bovine MsrA | purified bovine MsrA, absorbance read-out | inhibition, % at 15.5 µM | hit rate 0.75% among 360,000 | AID 651718; in the data active = inhibition above about 4.5%;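 also: 0% = vehicle wells with enzyme and 100% = reference inhibitor wells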
Glyco luc inh: N-linked glycosylation inhibition | AID 588692 | D54 ERlucT glycosylation luciferase reporter, 24 h; percent of 100 nM tunicamycin response | reporter increase, % at 12.5 µM | hit rate 0.23% among 360,000;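 active = mean luciferase reporter signal, scaled so untreated is 0 and the glycosylation-blocking control 100, at or above a set limit in every replicate; inconclusive = mean reaches the limit but not every replicate does; inactive = mean below the limit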;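 also: luciferase carries N-glycosylation sites so blocking glycosylation raises the light; 0% = median of neutral control wells and 100% = median of 100 nM tunicamycin wells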
bovine MsrA act: bovine methionine sulfoxide reductase A activation. purified bovine MsrA, absorbance read-out. activation, % at 10.6 µM. hit rate 0.3% among 360,000; in the data active = activation above about 7.5%;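 also: 0% = vehicle and 100% = reference activator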
UCH37 DUB inh: blocks the human deubiquitinase UCH37. inhibition, % (test concentration not listed). AID 588478. purified proteasome/UCH37, Ub-AMC cleavage fluorescence. hit rate 0.33% among 330,000. Q9Y5K5;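 active = mean inhibition over replicate wells above about 20%, limit read from the data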;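 also: 0% = compound-free wells with enzyme and 100% = wells lacking proteasome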
Target sequence (Q9Y5K5 whole entry, looked up): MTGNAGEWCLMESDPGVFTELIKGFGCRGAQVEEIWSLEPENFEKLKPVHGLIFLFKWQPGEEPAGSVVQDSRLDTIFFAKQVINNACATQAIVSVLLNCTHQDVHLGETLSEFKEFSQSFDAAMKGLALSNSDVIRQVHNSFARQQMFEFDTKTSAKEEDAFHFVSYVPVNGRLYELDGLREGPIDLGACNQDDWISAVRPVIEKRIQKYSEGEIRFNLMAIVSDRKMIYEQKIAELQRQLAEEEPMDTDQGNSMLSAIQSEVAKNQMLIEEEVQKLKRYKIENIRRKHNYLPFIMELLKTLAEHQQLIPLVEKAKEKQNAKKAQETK
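Reagent: Ub-AMC substrate; assay system: Proteasome-associated human UCH37 deubiquitinase; controls: no-proteasome and no-compound wells; read-out: % inhibition of Ub-AMC cleavage fluorescence; timing: 30 min preincubation with enzyme, 25 min cleavage at room temperature; signal: AMC fluorescence from Ub-AMC cleavage, excitation 355 nm, emission 460 nm; buffer or medium: Tris-HCl pH 7.4 plus ovalbumin, ATP-MgCl2, DTT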
aDG glyco up: alpha-DG glycosylation activation | Pro5-aDG cells, alpha-DG glycosylation AlphaScreen (IIH6); 0% Pro5, 100% B10-LARGE cell signal | hit rate 0.22% among 360,000 | activation, % at 10 µM;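 active = activation of at least 8% versus controls, or a plate z-score of at least 8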;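 also: Pro5 are CHO cells carrying HIG-tagged alpha-DG that lacks glycosylation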
Vif inh: inhibitors of HIV Vif; AID 602346; hit rate 0.35% among 340,000; HEK293T cells, Vif self-association by quenched fluorescence, imaging, 24 h; inhibition, % at 7.49 µM; in the data active = inhibition above about 50%, passing the limit was not always enough; inconclusive = no clear call, values can overlap the other calls; inactive = below about 31%
Numbers without * were called inactive; ? = inconclusive; . = no result shown; + = active, no number. In the library only some 1.9% were active in any assay of this set; here they are far more common.

SMILES | MsrA inhibitor | Glyco luc inh | bovine MsrA act | UCH37 DUB inh | aDG glyco up | Vif inh
O=Cc1cc(N=Nc2ccc(S(=O)(=O)O)cc2)ccc1O | 1 | 0 | -5 | 21* | 0 | -21
COc1ccc(C)cc1Nc1n[n+](C)c(-c2ccc(O)cc2O)s1 | 0 | 1 | 1 | 23* | 0 | 11
CCOC(=O)N1CCN(CC(=O)c2ccc(O)c(C)c2O)CC1 | 2 | -2 | -3 | 2 | 0 | 17
CC1(C(=O)NCc2ccco2)Cc2c(-c3cccc(C(N)=O)c3)ccnc2O1 (stereo unspecified) | 1 | 38* | -3 | . | 0 | 14
O=C(Nc1ccc2c(c1)OCO2)c1cncc(Br)c1 | 0 | -4 | -2 | 0 | 0 | .
Cc1cc(C(=O)NN=C2CC(=O)CC(C)(C)C2)c(C)n1-c1ccccc1 | . | . | . | 3 | . | .
CC(C)(C)NCC(O)CON=C1c2ccccc2-c2ccccc21 (stereo unspecified) | -1 | 35* | -1 | 2 | 2 | -4
CCN(CC)c1ccc2cc(-c3nnc(-c4ccccc4)o3)c(=O)oc2c1 | -1 | -1 | 0 | -12 | 1 | 179*
C=CCNC(=S)NN=Cc1ccc(C(C)(C)C)cc1 | . | . | . | 5 | . | .
O=C(Cc1cccc2ccccc12)Nc1ccc(-c2cc3ccccc3oc2=O)cc1 | 5.3* | -6 | -2 | -158 | 0 | -11
C=C1C(=O)O[C@@H]2[C@H]1[C@@H](OC(=O)/C(C)=C/C)C/C(C)=C\C(=O)/C=C(\C)[C@@H]2O | 1 | 8 | -2 | . | 0 | 97*
Oc1ccc2ccccc2c1C=Nc1nccs1 | . | . | . | 3 | . | .
CC(=O)NC(=S)Nc1ccccc1F | 0 | -1 | -3 | 2 | 0 | 58*
O=C(ON=CC1=C(Cl)c2ccccc2CC1)c1ccc(F)cc1 | . | . | . | 0 | . | .
COc1ccc(/C=C/c2nc3ccccc3n2C)cc1 | 5.5* | -21 | -14 | -86 | 0 | 2
Cc1cc(C)c(S(=O)(=O)Nc2ccc3c4c(cccc24)CC3)c(C)c1 | -1 | 6 | 1 | 2 | 0 | 57*
O=C(Nc1cccnc1)c1cc(Br)c(Br)s1 | 0 | -2 | -2 | 2 | 0 | -12
Cc1nc(C)c(CC(=O)NN=Cc2ccc(O)cc2)c(=O)[nH]1 | . | . | . | 1 | . | .
Cc1cccc(C)c1-n1nnnc1SCc1nc(N)nc(N(C)C)n1 | 0 | 3 | -5 | . | 0 | 129*
CC(=O)Nc1ccc(NC2=CC(=NS(=O)(=O)c3cccs3)c3ccccc3C2=O)cc1 | . | . | . | 29* | . | .
CCOc1ccc(Nc2nc(N(C)c3ccccc3)nc(N)c2[N+](=O)[O-])cc1 | 0 | 36* | -2 | 3 | 0 | -1
CCN(CC)c1ccc(C2N(C(=O)N3CCOCC3)CCN2S(=O)(=O)c2ccc(C)cc2)cc1 (stereo unspecified) | 4.6* | -1 | -12 | 6 | 0 | 4
Cn1c(-c2ccccc2)c(/C=N/NC(=O)c2cccnc2)c2ccccc21 | 3 | 47* | -5 | . | 0 | 6
COC(=O)c1cccc(NC(=O)COc2cccc([N+](=O)[O-])c2)c1 | -1 | -1 | -11 | 33* | 0 | .
O=C(CSc1ncn[nH]1)NN=Cc1ccc(C(F)(F)F)cc1 | . | . | . | 0 | . | .
SMILES | MsrA inhibitor | Glyco luc inh | bovine MsrA act | UCH37 DUB inh | aDG glyco up | Vif inh
COc1ccc(C=NNC(=O)Cn2nnc3ccccc32)cc1OC | . | . | . | 7 | . | .
CC(=O)ON=C(N)Cc1ccc(-c2csnn2)cc1 | . | . | . | 4 | . | .
COc1ccc(N2C(=O)CN=C2Nc2nc(C)cc(C)n2)cc1 | 4.5* | 1 | -1 | 2 | 0 | 4
COc1cc(/C=C2\S/C(=N/S(=O)(=O)c3ccccc3)NC2=O)c([N+](=O)[O-])cc1OC | 3 | 0 | -1 | 23* | 0 | -4
O=C(NN=Cc1ccc2c(c1)OCO2)C(O)c1ccccc1 (stereo unspecified) | . | . | . | 4 | . | .
CCc1ccc(C=Nn2cnnc2)cc1 | . | . | . | 1 | . | .
COc1ccc(C(=O)NNC2=NC(C)(C)Cc3ccccc32)cc1 | 1 | 0 | -4 | 3 | 0 | -4
Cc1ccc(-c2nc3ncccc3o2)cc1NC(=O)c1ccc2c(c1)OCO2 | 1 | 0 | -3 | . | 0 | 51*
OCCN1CCN(c2nc(-c3ccccc3)nc3c2oc2ccccc23)CC1 | 1 | 14 | 2 | 0 | 0 | 66*
COc1ccccc1-c1csc(C(NC(C)=O)c2cccc(F)c2)n1 (stereo unspecified) | 1 | 33* | 0 | . | 0 | -5
Cc1[nH]c2ccccc2c1C=NNC(=S)NCc1ccccc1 | . | . | . | -1 | . | .
CN(C)c1ccc(/C=C/C(=O)c2ccc3c(c2)OCO3)cc1 | 1 | 12 | 0 | . | 0 | +
O=C(/C=C/c1ccco1)Nc1ccc(N2CCCC2)cc1 | 2 | 4 | -1 | 7 | 0 | 3
c1ccc(-c2cc3c(N4CCCC4)ncnc3s2)cc1 | 0 | -4 | -11 | -8 | 0 | -3
Cc1ccc(Cn2cc(C=NNC(=O)Cc3nnc(NC(=O)c4ccc(C)cc4)s3)c3ccccc32)cc1 | . | . | . | 1 | . | .
CCOC(=O)c1cnc2c(ccc3ccccc32)c1NCCCN(C)C | 1 | 98* | -2 | -35 | 0 | -3
Cc1ccc(C(=O)N/C(=C\c2ccc3c(c2)OCO3)C(=O)Nc2ccc(C(=O)O)cc2)cc1 | 4.6* | 3 | -7 | 0 | 0 | 14
CN(C)c1ccc(/C=C/C(=O)c2ccc(O)cc2)cc1 | 3 | 3 | -3 | . | 0 | 83*
CCc1ccc(Oc2coc3cc(OCC(=O)Nc4cc(C)ccc4C)ccc3c2=O)cc1 | -1 | 66* | -6 | 3 | -1 | -3
Cc1ccc(OCC(=O)NN=Cc2cccnc2)cc1 | . | . | . | 3 | . | .
Cc1ccc(C(=O)NCCNc2ccc([N+](=O)[O-])cc2C(F)(F)F)cc1 | 0 | 0 | -3 | 6 | 1 | -1
COC(=O)c1ccc(C=NNC(=O)c2cccc(F)c2)cc1 | . | . | . | 2 | . | .
C=CCn1c(SCc2nc3c(c(=O)[nH]c(=O)n3CCCC)n2CCC)nnc1-c1ccccc1 | -1 | 1 | -1 | 29* | 0 | 7
CC(=NN=C1SCC(=O)N1c1ccccc1)c1ccc(C)cc1 | . | . | . | 2 | . | .
COc1cc(OC)cc(-c2sc3ccc(OC)cc3c2-c2ccc(OCCN3CCOCC3)cc2)c1 | . | -3 | -6 | -12 | 0 | 61*
CCOC(=O)C(=O)NN=C(c1ccccc1)c1ccc(OC)cc1 | . | . | . | 2 | . | .
O=C(N/N=C/c1ccc2c(c1)OCO2)c1ccc(NC(=O)c2ccccc2Cl)cc1 | 5.2* | -5 | -13 | . | 0 | 0
O=C(Cn1cccc1C(=O)c1ccccc1)NCCCN1CCOCC1 | 1 | -1 | -1 | 6 | 0 | 6
Br/C(C=NNc1nc(N2CCOCC2)nc(N2CCOCC2)n1)=C\c1ccccc1 | . | . | . | 10 | . | .
